Five compounds from ChEMBL document CHEMBL3734702, “Design of Specific Serine Protease Inhibitors Based on a Versatile Peptide Scaffold: Conversion of a Urokinase Inhibitor to a Plasma Kallikrein Inhibitor” (J Med Chem, 2015) can be followed below.

The structures appear in SMILES notation. Where a SMILES comes first, the peptide text is derived from it. Bridges are numbered along the chain shown (N, C = ends). [ ]: non-standard residue; d: D form. Ala(1-amidino-4-piperidyl) = N=C(N)N1CCC(C[C@H](N)C(=O)O)CC1

Assay [1] addresses Prothrombin (Homo sapiens, UniProt P00734). As to the kind of experiment: Inhibition of human thrombin after 15 mins using H-D-Ile-Pro-Arg-p-nitroanilide as substrate. In outline:
(§1)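 Chromogenic substrate was added at about its KM; for KLK1 this was S-2251. Initial velocities were monitored at 405 nm.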

Assay [2] has as its target Prothrombin (Mus musculus, UniProt P19221). As to the kind of experiment: Inhibition of mouse thrombin after 15 mins using H-D-Ile-Pro-Arg-p-nitroanilide as substrate. In outline:
as §1

The target in assay [3] is Vitamin K-dependent protein C (Homo sapiens, UniProt P04070). As to the kind of experiment: Inhibition of human activated protein C after 15 mins using H-D-Ile-Pro-Arg-p-nitroanilide as substrate. The method, boiled down:
as §1

The target in assay [4] is Tissue-type plasminogen activator (Homo sapiens, UniProt P00750). As to the kind of experiment: Inhibition of human tPAn after 15 mins using H-D-Ile-Pro-Arg-p-nitroanilide as substrate. In outline:
as §1

The target of assay [5] is Tissue-type plasminogen activator (Mus musculus, UniProt P11214). Description: Inhibition of mouse tPA after 15 mins using Z-D-Arg-Gly-Arg-p-nitroanilide as substrate. In outline: as §1
Assay [6] concerns the target T1, Suppressor of tumorigenicity 14 protein (Homo sapiens, UniProt Q9Y5Y6).
T1 sequence (Q9Y5Y6 whole entry): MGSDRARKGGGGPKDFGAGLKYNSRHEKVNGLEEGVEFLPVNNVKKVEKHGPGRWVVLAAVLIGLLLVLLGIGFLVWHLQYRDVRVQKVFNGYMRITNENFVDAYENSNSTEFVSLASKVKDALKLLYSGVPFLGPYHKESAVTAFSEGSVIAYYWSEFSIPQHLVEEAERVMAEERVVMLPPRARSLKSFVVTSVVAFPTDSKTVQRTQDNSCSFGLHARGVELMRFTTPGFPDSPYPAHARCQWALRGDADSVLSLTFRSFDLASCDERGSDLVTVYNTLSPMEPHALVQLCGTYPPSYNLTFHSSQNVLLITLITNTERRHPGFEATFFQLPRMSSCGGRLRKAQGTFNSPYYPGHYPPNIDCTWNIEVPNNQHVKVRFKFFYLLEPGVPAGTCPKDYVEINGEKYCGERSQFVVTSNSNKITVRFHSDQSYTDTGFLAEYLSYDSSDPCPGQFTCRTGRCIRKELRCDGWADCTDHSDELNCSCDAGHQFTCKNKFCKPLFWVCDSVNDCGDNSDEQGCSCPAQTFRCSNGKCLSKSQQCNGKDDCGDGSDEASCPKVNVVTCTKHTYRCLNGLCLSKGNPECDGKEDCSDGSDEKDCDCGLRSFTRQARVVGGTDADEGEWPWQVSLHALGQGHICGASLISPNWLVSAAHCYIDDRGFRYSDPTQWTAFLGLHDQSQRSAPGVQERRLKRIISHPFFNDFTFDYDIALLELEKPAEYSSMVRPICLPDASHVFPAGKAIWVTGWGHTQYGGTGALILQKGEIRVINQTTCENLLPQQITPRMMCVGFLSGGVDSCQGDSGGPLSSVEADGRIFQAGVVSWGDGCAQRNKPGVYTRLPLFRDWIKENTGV
As to the kind of experiment: Inhibition of human matriptase after 15 mins using H-D-Ile-Pro-Arg-p-nitroanilide as substrate.

In assay [7] the target is T2, Urokinase-type plasminogen activator (Homo sapiens, UniProt P00749). Description: Binding affinity to human uPA.
Assay [8] deals with Urokinase-type plasminogen activator (Mus musculus) (UniProt P06869). As to the kind of experiment: Binding affinity to mouse uPA.
For a further assay, the target named is T3, Serine protease 1 (Bos taurus, UniProt P00760).
T3 sequence (P00760 whole entry): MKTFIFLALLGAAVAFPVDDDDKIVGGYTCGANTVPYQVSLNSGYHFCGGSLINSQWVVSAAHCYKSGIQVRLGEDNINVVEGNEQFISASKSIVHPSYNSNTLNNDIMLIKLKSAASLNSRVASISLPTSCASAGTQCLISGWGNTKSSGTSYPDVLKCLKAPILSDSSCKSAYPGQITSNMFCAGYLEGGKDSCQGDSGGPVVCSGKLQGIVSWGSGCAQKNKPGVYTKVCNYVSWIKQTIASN
As to the kind of experiment: Inhibition of bovine beta-trypsin after 15 mins using Bz-Ile-Glu(g-OR)-Gly-Arg-p-nitroanilide as substrate. In outline:
as §1

In the next assay the target is Kallikrein-1 (Homo sapiens, UniProt P06870). As to the kind of experiment: Inhibition of human KLK1 after 15 mins using Val-Leu-Lys-p-nitroanilide as substrate. In outline:
as §1

Assay [9] deals with Plasma kallikrein (Mus musculus, UniProt P26262). Description: Inhibition of mouse plasma kallikrein for 15 mins using H-D-Pro-Phe-Arg-p-nitroanilide as substrate. The class given is cell-free. The method, boiled down: as §1
The target of assay [10] is Urokinase-type plasminogen activator (Mus musculus, UniProt P06869). As to the kind of experiment: Inhibition of mouse uPA for 15 mins using pyro-Glu-Gly-Arg-p-nitroanilide as substrate.
Assay [11] concerns the target Plasma kallikrein (Homo sapiens, UniProt P03952). As to the kind of experiment: Inhibition of human plasma kallikrein for 15 mins using H-D-Pro-Phe-Arg-p-nitroanilide as substrate. The class given is cell-free.
In assay [12] the target is Plasminogen (Mus musculus, UniProt P20918). As to the kind of experiment: Inhibition of mouse plasmin after 15 mins using H-D-Ile-Pro-Arg-p-nitroanilide as substrate. In outline:
as §1

Assay [13] deals with Plasminogen (Homo sapiens, UniProt P00747). Description: Inhibition of human plasmin after 15 mins using H-D-Ile-Pro-Arg-p-nitroanilide as substrate. The method, boiled down:
as §1

Assay [14] addresses T2, Urokinase-type plasminogen activator. Description: Inhibition of human uPA for 15 mins using pyro-Glu-Gly-Arg-p-nitroanilide as substrate.
The target in a further assay is Coagulation factor XI (Homo sapiens, UniProt P03951). Description: Inhibition of human coagulation factor 11a after 15 mins.
Sequence of Coagulation factor XI (P03951 19-387 limits assumed): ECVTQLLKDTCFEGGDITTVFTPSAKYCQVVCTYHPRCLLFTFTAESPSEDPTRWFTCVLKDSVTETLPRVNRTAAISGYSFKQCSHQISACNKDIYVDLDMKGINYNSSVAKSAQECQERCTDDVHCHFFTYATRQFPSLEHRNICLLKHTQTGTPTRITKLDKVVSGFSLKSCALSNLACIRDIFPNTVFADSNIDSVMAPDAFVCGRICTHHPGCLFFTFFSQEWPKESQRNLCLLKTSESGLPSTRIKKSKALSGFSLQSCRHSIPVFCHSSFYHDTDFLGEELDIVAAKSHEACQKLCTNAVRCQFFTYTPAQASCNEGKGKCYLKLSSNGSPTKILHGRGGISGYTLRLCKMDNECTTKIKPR
Sequence of Coagulation factor XI (P03951 388-625 limits assumed): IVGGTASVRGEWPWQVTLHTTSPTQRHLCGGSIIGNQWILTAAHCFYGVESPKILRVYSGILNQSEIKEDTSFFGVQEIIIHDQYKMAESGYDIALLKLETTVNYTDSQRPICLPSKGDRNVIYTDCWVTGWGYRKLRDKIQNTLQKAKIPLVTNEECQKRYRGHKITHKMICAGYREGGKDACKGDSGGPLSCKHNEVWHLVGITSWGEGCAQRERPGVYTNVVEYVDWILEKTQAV

Sequence of Tissue-type plasminogen activator (Homo sapiens, UniProt P00750) (P00750 whole entry): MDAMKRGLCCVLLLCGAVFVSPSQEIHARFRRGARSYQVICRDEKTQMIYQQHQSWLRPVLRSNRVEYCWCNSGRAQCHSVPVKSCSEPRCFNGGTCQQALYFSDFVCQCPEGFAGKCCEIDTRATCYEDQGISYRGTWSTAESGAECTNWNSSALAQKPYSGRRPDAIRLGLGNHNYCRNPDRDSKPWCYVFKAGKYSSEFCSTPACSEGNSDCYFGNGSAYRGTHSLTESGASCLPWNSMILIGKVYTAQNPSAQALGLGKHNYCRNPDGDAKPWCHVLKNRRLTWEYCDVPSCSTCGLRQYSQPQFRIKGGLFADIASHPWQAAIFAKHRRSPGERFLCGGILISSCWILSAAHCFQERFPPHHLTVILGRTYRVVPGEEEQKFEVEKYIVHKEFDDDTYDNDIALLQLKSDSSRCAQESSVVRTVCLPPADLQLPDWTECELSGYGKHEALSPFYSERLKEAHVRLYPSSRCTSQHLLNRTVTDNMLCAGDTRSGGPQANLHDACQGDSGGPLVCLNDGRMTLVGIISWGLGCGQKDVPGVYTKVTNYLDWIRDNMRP
Sequence of Tissue-type plasminogen activator (Mus musculus, UniProt P11214) (P11214 whole entry): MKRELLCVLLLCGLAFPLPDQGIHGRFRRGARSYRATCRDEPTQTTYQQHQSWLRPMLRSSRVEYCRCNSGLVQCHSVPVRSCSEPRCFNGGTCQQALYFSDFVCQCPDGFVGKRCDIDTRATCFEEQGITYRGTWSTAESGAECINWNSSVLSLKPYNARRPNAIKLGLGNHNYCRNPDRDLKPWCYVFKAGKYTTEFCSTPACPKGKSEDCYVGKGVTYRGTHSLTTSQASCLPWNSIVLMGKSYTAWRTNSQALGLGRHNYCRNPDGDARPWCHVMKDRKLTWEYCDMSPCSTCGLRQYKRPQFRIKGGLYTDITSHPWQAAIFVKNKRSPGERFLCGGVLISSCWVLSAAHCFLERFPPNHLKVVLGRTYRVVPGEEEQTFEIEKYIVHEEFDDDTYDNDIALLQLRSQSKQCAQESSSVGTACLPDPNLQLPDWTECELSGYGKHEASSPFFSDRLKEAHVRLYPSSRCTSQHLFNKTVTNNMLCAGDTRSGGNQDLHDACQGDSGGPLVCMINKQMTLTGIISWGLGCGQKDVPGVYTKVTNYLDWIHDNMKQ
Sequence of Vitamin K-dependent protein C (P04070 43-197 limits assumed): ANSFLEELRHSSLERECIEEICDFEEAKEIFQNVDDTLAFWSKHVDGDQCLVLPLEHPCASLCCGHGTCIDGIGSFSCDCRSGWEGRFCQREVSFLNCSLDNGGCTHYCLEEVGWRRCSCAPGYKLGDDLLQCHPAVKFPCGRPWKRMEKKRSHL
Sequence of Vitamin K-dependent protein C (P04070 212-461 limits assumed): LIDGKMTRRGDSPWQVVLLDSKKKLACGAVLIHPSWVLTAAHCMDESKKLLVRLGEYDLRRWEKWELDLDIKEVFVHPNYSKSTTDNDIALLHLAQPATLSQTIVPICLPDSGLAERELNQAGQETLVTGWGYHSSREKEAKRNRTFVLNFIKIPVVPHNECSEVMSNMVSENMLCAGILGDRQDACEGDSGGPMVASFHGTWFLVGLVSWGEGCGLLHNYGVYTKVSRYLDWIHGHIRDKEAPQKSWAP
Sequence of Plasminogen (Mus musculus, UniProt P20918) (P20918 98-581 limits assumed): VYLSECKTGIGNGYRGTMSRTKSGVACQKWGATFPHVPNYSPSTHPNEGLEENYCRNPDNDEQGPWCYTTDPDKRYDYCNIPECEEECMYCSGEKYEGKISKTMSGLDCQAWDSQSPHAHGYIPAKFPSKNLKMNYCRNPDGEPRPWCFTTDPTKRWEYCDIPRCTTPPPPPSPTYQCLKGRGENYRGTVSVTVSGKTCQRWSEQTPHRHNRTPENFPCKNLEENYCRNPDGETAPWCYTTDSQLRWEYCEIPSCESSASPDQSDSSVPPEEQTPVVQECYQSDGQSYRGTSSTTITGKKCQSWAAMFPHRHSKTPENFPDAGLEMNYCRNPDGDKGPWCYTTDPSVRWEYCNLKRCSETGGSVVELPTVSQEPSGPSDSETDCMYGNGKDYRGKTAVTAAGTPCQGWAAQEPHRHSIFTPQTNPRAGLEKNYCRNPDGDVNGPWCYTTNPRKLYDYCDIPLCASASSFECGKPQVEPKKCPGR
Sequence of Plasminogen (Mus musculus, UniProt P20918) (P20918 582-812 limits assumed): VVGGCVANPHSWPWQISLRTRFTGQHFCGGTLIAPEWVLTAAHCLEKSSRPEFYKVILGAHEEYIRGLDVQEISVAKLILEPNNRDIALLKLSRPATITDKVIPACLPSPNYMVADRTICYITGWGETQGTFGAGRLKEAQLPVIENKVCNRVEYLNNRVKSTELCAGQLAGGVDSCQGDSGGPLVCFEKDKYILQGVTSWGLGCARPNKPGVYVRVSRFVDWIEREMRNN
Sequence of Plasma kallikrein (Homo sapiens, UniProt P03952) (P03952 20-390 limits assumed): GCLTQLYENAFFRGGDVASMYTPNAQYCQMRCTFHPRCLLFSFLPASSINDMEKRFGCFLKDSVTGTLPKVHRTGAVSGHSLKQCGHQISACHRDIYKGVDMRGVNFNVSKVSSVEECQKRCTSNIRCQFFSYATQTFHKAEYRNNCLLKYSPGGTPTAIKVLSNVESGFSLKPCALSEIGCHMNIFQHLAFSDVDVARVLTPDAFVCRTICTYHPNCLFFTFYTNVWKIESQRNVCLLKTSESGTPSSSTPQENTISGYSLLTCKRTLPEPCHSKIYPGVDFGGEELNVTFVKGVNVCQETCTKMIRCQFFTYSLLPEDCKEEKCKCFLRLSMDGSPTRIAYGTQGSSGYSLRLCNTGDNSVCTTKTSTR
Sequence of Plasma kallikrein (Homo sapiens, UniProt P03952) (P03952 391-638 limits assumed): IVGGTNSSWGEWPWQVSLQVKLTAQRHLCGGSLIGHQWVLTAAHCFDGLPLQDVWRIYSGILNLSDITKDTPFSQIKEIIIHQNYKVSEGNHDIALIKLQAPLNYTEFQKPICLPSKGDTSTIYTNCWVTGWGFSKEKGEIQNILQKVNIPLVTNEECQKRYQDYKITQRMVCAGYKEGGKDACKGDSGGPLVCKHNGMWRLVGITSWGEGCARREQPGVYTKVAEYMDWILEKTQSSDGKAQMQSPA
Sequence of Plasminogen (Homo sapiens, UniProt P00747) (P00747 97-580 limits assumed): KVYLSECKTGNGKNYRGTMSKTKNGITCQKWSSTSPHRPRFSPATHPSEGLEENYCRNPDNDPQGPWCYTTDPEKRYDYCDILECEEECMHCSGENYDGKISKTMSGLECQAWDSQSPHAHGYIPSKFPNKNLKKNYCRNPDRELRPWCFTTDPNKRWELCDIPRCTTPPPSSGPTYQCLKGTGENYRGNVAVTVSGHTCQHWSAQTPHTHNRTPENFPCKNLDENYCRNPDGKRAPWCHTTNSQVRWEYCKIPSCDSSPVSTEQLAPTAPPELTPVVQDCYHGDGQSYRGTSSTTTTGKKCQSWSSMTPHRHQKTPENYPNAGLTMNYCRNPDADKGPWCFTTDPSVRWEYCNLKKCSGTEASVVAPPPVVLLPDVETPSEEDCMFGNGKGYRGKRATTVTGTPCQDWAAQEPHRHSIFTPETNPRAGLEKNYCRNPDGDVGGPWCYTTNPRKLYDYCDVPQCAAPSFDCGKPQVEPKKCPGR
Sequence of Plasminogen (Homo sapiens, UniProt P00747) (P00747 581-810 limits assumed): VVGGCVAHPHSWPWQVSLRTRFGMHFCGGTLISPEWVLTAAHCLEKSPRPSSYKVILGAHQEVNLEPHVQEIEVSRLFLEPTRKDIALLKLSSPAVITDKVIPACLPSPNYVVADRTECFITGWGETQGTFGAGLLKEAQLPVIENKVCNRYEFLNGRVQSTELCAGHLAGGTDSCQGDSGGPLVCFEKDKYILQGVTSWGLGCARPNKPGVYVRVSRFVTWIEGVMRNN
Sequence of Plasma kallikrein (Mus musculus, UniProt P26262) (P26262 20-390 limits assumed): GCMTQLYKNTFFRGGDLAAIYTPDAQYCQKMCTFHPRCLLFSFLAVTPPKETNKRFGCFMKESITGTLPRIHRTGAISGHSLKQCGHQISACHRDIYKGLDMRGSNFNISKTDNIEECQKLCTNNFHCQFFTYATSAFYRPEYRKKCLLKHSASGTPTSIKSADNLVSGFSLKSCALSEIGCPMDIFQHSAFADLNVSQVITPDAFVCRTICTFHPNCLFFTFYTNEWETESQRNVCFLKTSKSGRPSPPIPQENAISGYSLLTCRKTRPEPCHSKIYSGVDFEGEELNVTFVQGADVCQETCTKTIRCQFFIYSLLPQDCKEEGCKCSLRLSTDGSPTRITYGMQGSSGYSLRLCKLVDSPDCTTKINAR
Sequence of Plasma kallikrein (Mus musculus, UniProt P26262) (P26262 391-638 limits assumed): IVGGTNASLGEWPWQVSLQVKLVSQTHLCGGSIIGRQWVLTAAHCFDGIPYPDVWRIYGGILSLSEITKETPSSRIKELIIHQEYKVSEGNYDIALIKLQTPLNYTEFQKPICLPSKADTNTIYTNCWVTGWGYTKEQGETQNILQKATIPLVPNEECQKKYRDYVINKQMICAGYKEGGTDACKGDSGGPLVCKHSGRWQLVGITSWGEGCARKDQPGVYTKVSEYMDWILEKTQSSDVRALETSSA

Take `CC(C)C[C@@H]1NC(=O)[C@H](C)NC(=O)[C@H](CC2CCN(C(=N)N)CC2)NC(=O)[C@H](Cc2ccccc2)NC(=O)[C@H](CCCNC(=N)N)NC(=O)[C@H](C)NC(=O)[C@@H]2CCCN2C(=O)[C@@H](N)CSSC[C@@H](C(=O)O)NC(=O)[C@H](Cc2c[nH]c3ccccc23)NC1=O` (H-CPARF[Ala(1-amidino-4-piperidyl)]ALWC-OH; disulfide 1-10): the Ki (on Prothrombin [1]; at Prothrombin [2]; in assay [3]; in [4]; in assay [5]; in assay [6]) was greater than 1000 µM each time.

With `CC(C)C[C@@H]1NC(=O)[C@H](Cc2ccc(O)cc2)NC(=O)[C@H](CC2CCN(C(=N)N)CC2)NC(=O)[C@H](CO)NC(=O)[C@H](Cc2ccc(O)cc2)NC(=O)[C@H](C)NC(=O)[C@@H]2CCCN2C(=O)[C@@H](N)CSSC[C@@H](C(=O)O)NC(=O)[C@H](CC(=O)O)NC1=O` (H-CPAYS[Ala(1-amidino-4-piperidyl)]YLDC-OH; disulfide 1-10), the Ki (at Prothrombin [1]; at Prothrombin [2]; in assay [3]; in assay [4]; in assay [5]; in [6]) was greater than 1000 µM throughout.

Consider `CC(C)C[C@@H]1NC(=O)[C@H](Cc2ccc(O)cc2)NC(=O)[C@H](CCCNC(=N)N)NC(=O)[C@H](CO)NC(=O)[C@H](Cc2ccc(O)cc2)NC(=O)[C@H](C)NC(=O)[C@@H]2CCCN2C(=O)[C@@H](N)CSSC[C@@H](C(=O)O)NC(=O)[C@H](CC(=O)O)NC1=O` (H-CPAYSRYLDC-OH; disulfide 1-10), for which the Activity is 530 nM in assay [7] and 2 nM in assay [8]. In addition, the Ki (on Prothrombin [1]; at Prothrombin [2]; in assay [3]; in assay [4]; in [5]; in assay [6]) was greater than 1000 µM throughout.

Regarding `CC(C)C[C@@H]1NC(=O)[C@H](C)NC(=O)[C@H](CC2CCN(C(=N)N)CC2)NC(=O)[C@H](Cc2ccccc2)NC(=O)[C@H](CCCNC(=N)N)NC(=O)[C@H](C)NC(=O)[C@@H]2CCCN2C(=O)[C@@H](N)CSSC[C@@H](C(=O)O)NC(=O)[C@H](Cc2ccccc2)NC1=O` (H-CPARF[Ala(1-amidino-4-piperidyl)]ALFC-OH; disulfide 1-10), the Ki (at Prothrombin [1]; on Prothrombin [2]; in assay [3]; in assay [4]; in assay [5]; in assay [6]) was greater than 1000 µM in each case.

As for `CC(C)C[C@@H]1NC(=O)[C@H](C)NC(=O)[C@H](CC2CCN(C(=N)N)CC2)NC(=O)[C@H](Cc2ccccc2)NC(=O)[C@H](CCCNC(=N)N)NC(=O)[C@H](CCCCN)NC(=O)[C@@H]2CCCN2C(=O)[C@@H](N)CSSC[C@@H](C(=O)O)NC(=O)[C@H](Cc2ccccc2)NC1=O` (H-CPKRF[Ala(1-amidino-4-piperidyl)]ALFC-OH; disulfide 1-10), the Ki at Serine protease 1 is 14.1 µM; on Kallikrein-1, 0.384 µM; at Plasma kallikrein [9] it was 0.043 µM; in assay [10], greater than 1000 µM; on Plasma kallikrein [11] it was 0.022 µM; on Prothrombin [1], greater than 1000 µM. The Ki was 3.42 µM on Plasminogen [12]; greater than 1000 µM on Prothrombin [2]; 12.5 µM on Plasminogen [13]; greater than 1000 µM in assay [3]; greater than 1000 µM in assay [4]; greater than 1000 µM in [14]. Further, the Ki was 12.1 µM at Coagulation factor XI, greater than 1000 µM in assay [5] and greater than 1000 µM in assay [6].
